Screening data as filed in PubChem BioAssay.
FN deposition inh – fibronectin deposition inhibition | AH1F fibroblasts, Alexa488-fibronectin deposition fluorescence, overnight | inhibition, % at 12.6 µM | hit rate 0.086% among 350,000 | AID 743247;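 active = mean inhibition across replicates of 30% or more, regardless of how many single replicates reach that level; inconclusive = mean under 30% yet at least half of replicates reach 30%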;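 also: positive control wells lacked labelled fibronectin entirely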
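Test system: AH1F fibroblast monolayer depositing Alexa488-labelled fibronectin into matrix. Input: 10000 cells per well. Technique: fluorescence, ex 485 nm, em 525 nm. Buffer or medium: DMEM plus 2% serum, read in PBS. Timing: 1 h cell adhesion before compound, then overnight fibronectin incubation. Compound: single dose, pinned. Read-out basis: inhibition from reduced deposited-fibronectin fluorescence.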
PAX8 inh HTS – lowers PAX8-driven luciferase in RMG-I cells | RMG-I TPO-luciferase reporter, SteadyGlo, 24 h | hit rate 1.2% among 360,000 | inhibition, % at 12.6 µM;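 active = mean replicate inhibition at least 60% with every replicate also reaching 60%; inconclusive = only one of the two criteria is met; inactive = mean below 60% and not all replicates reaching 60%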;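 also: luciferase light reporting Pax8 driven TPO promoter activity; plate controls were median of neutral control wells for no effect and mitoxantrone controls for full effect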
Glyco luc inh – blocks N-linked glycosylation in D54 reporter cells; reporter increase, % at 12.5 µM; D54 ERlucT glycosylation luciferase reporter, 24 h; percent of 100 nM tunicamycin response; hit rate 0.23% among 360,000; AID 588692;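 active = mean luciferase reporter signal, scaled so untreated is 0 and the glycosylation-blocking control 100, at or above a set limit in every replicate; inconclusive = mean reaches the limit but not every replicate does; inactive = mean below the limit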;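 also: luciferase carries N-glycosylation sites so blocking glycosylation raises the light; 0% = median of neutral control wells and 100% = median of 100 nM tunicamycin wells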
Env fusion inh – inhibitors of HIV Env-mediated cell fusion; HeLa-JRFL Env/CEM21 cell fusion, luciferase; inhibition, % at 12.3 µM; hit rate 1.1% among 360,000; AID 651610;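 active = mean replicate inhibition score of at least 50 and every replicate individually at or above 50; inconclusive = only one of the two criteria met; inactive = mean below 50 and not all replicates reaching 50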;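 also: 0% = plate neutral controls and 100% = maraviroc near 300 nM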
AF4-AF9 inh – MLL-AF4/AF9 protein interaction inhibition | P42568 | AlphaScreen, biotin-AF4 peptide binding to FLAG-AF9 | inhibition, % at 10 µM | hit rate 0.47% among 350,000 | AID 651704;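 active = every replicate reaching a set inhibition limit, whatever the replicate mean, cut at about 25% in these data; inconclusive = mean inhibition reaches that limit but some replicates miss it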;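 also: 0% = plate neutral control median and 100% = total signal loss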
Target sequence (P42568 whole entry, looked up): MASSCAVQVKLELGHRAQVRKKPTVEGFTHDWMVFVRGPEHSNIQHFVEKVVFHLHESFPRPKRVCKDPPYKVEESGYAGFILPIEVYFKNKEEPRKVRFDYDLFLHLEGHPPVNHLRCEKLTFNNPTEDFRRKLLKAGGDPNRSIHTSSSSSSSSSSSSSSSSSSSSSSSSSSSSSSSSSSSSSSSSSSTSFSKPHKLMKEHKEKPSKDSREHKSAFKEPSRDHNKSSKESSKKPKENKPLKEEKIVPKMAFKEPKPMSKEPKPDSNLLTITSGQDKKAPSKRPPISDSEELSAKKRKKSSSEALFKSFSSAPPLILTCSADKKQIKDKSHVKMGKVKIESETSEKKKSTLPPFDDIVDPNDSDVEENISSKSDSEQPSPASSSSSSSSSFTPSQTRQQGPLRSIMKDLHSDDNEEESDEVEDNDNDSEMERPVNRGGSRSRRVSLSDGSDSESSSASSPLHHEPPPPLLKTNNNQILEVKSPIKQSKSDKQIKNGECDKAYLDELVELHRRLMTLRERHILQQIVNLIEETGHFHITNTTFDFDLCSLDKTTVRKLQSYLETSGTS
EWS-Fli block – inhibitors of EWS/Fli oncoprotein transcriptional activity | A673 NR0B1-luciferase reporter, viability-normalised | inhibition, % at 12.6 µM | AID 651661 | hit rate 0.67% among 350,000;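 active = mean inhibition of at least 50% after viability correction, with every replicate also passing that limit; inconclusive = mean reaches 50% but only one of two replicates passes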;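 also: firefly luciferase signal divided by Alamar Blue viability fluorescence both relative to DMSO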
* marks the source's active call; other numbers are inactive results; ? = inconclusive; · = no result shown; ! = not active in a repeat; [ ] = remark or other dose. In the library only some 2.5% were active in any assay of this set; here they are far more common.

SMILES	FN deposition inh	PAX8 inh HTS	Glyco luc inh	Env fusion inh	AF4-AF9 inh	EWS-Fli block
O=C(Cc1cccnc1)N[C@H]1CC[C@H](CCn2cc(Cc3ccccc3)nn2)O[C@@H]1CO	·	-26	·	15[16.7 µM]	-2	-15
CC(C)=CCN(C(=O)C#Cc1ccccc1)[C@H](CO)c1ccccc1	·	105*	·	28[16.7 µM]	4	42
COc1ccc(NCc2ccc(OC)c(Cn3ccnc3)c2)c(OC)c1	-2	17	2	-12	34*	5
C[C@@H]1CCCCO[C@@H](CN(C)C(=O)Nc2ccc(C(F)(F)F)cc2)[C@H](C)CN([C@H](C)CO)C(=O)c2cc(NS(=O)(=O)c3cccs3)ccc2O1	·	85*	·	5[16.7 µM]	0	27
C[C@H](CO)N1C[C@H](C)[C@@H](CN(C)S(=O)(=O)c2ccc(Cl)cc2)OCCCC[C@H](C)Oc2ccc(NS(=O)(=O)c3cccs3)cc2C1=O	-1	80*	·	-44[16.7 µM]	3	18
COc1cc(C)c(S(=O)(=O)N2CCN=C2c2ccccc2)cc1C	-5	12	0	0	·	·
COc1ccc(-c2sc3cc4c(cc3c2C#Cc2cncn2C)OCO4)cc1	-4	10	6	-12	6	10
COc1ccc(S(=O)(=O)Nc2cccc3c2O[C@H](CN(C)S(=O)(=O)c2cccs2)[C@@H](C)CN([C@@H](C)CO)C3=O)cc1	·	·	·	-18[16.7 µM]	2	1
Cn1c(-c2ccccc2)c(C(=O)CCl)c2ccccc21	-1	44	13	64*	1	-10
COCC(=O)N1CC2(CN[C@@H](CO)c3c2c2ccc(OC)cc2n3C)C1	·	·	·	·	-9	11
O=C(N[C@H]1C=C[C@H](CC(=O)N2CCOCC2)O[C@@H]1CO)c1ccccn1	-6	-12	·	12[16.7 µM]	-3	-2
C[C@@]12C(=O)N(CC3CCCO3)CC(=O)N1[C@H]1c3cc(Cl)ccc3OC[C@@H]1[C@@H]2c1ccccc1 (stereo partly drawn)	19	-35	2	80*	·	2
COc1ccc(NC(=O)c2sccc2SCc2cccc(C(F)(F)F)c2)cc1	·	·	-3	80*	·	·
CC(C)NS(=O)(=O)c1ccc(CCC(=O)Nc2cc(Cl)ccc2Oc2ccccc2)cc1	·	·	-6	·	·	·
N#Cc1ccc(-c2ccc3c(c2)[C@@H]2[C@@H](CCN2C(=O)CN2CCOCC2)[C@H](CO)N3)cc1	-20	2	·	·	3	1
CCCCCOP(=O)(c1ccccc1)c1ccccc1	-4	95*	-3	·	-4	9
C[C@@H]1CN([C@@H](C)CO)C(=O)Cc2cc(NS(=O)(=O)c3ccc(Cl)cc3)ccc2O[C@@H]1CN(C)S(=O)(=O)c1ccccc1	·	16	·	7[16.7 µM]	2	5
C[C@@H]1CN([C@@H](C)CO)C(=O)Cc2cc(NS(=O)(=O)c3cccs3)ccc2O[C@H]1CN(C)S(=O)(=O)c1ccccc1	·	13	·	-11[16.7 µM]	0	-3
C[C@H](CO)N1C[C@H](C)[C@H](CN(C)C(=O)Cc2ccncc2)Oc2cc(C#CC3CC3)ccc2S1(=O)=O	-11	·	·	2[16.7 µM]	3	3
Cn1nnnc1Sc1ncnc2scc(-c3ccc4c(c3)OCO4)c12	26	101*	-9	-9	5	7
CNC[C@@H]1Oc2ccc(NS(=O)(=O)c3cccs3)cc2C(=O)N([C@@H](C)CO)C[C@H]1C	0	·	·	·	-4	-13
Cc1ccc2c(c1)[C@H]1[C@H](CO2)[C@H](c2ccccc2)[C@]2(C)C(=O)Nc3cc(F)ccc3C(=O)N12	-1	11	9	18	4	61*
CN1C(=O)c2cc(NC(=O)C3CCOCC3)ccc2OC[C@H]2O[C@H](CC(=O)NC3CCCC3)CC[C@@H]21	2	-15	·	-4[16.7 µM]	-1	1
C=C(C)COc1ccc(-c2nc(N)ncc2-c2ccc(OC)c(OC)c2)c(O)c1	-2	-35	-2	20	6	13
Cc1nnc(SCC(=O)NCc2ccccc2Cl)[nH]c1=O	2	12	4	13	34*	7
SMILES	FN deposition inh	PAX8 inh HTS	Glyco luc inh	Env fusion inh	AF4-AF9 inh	EWS-Fli block
C[C@@H]1CCCCO[C@H](CN(C)S(=O)(=O)c2ccc(Cl)cc2)[C@H](C)CN([C@H](C)CO)C(=O)c2cc(NS(=O)(=O)c3ccccc3)ccc2O1	7	33	·	44[16.7 µM]	-9	4
O=C(NC1CCCCC1)[C@@H]1[C@@H](CO)[C@@H]2Cn3c(cccc3=O)[C@@H]2N1CC1CCCC1	·	·	·	·	-1	3
Cc1ccc(S(=O)(=O)N(C)C[C@H]2Oc3ccc(NS(=O)(=O)c4c(C)noc4C)cc3C(=O)N([C@H](C)CO)C[C@@H]2C)cc1	·	-8	·	-16[16.7 µM]	-2	2
CCCCNS(=O)(=O)c1ccc(NC(=O)C(Sc2ccccc2)c2ccccc2)cc1 (stereo not drawn)	-2	72*	-7	·	·	·
Nc1ccn([C@@H]2O[C@H](C(=O)NCc3ccc4c(c3)OCO4)[C@@H](O)[C@H]2O)c(=O)n1	-2	-5	0	77*	-3	1
CO[C@@H]1CC[C@@H]2CCN(C)C(=O)[C@H](C)N(C)C(=O)c3cc(C#N)ccc3OC[C@H]1O2	6	11	·	-15[16.7 µM]	-3	3
Cc1ccc(S(=O)(=O)N2CCCCC2CCNC(=O)C(=O)NCc2ccncc2)cc1 (stereo not drawn)	6	76*	-1	2	-11	3
O=C1C2C3C=CC(CC3)C2C(=O)N1c1ccccc1 (stereo not drawn)	1	15	2	-17	-1	10
Cc1ccccc1Cn1ccc(=NCc2ccccc2)cc1	·	85*	·	41	0	13
CO[C@@]12[C@@H]3N[C@@H]3CN1C1=C(C(=O)C(N)=C(C)C1=O)[C@@H]2COC(N)=O	-9	48	-10	63*	-1	27
CCN(C[C@H]1N[C@@](CC)(C(=O)OC)[C@H]2C(=O)N(Cc3ccccc3)C(=O)[C@@H]12)S(=O)(=O)c1ccc(-c2ccccc2)cc1	-3	2	-4	33	-1	5
CNC[C@@H]1Oc2cc(C#Cc3ccccc3F)ccc2S(=O)(=O)N([C@@H](C)CO)C[C@H]1C	6	11	·	8[16.7 µM]	8	5
CN1c2ccc(C#Cc3cccnc3)cc2[C@H]2[C@H](CCN2C(=O)C2CC2)[C@@H]1CO	13	-28	·	·	-3	-4
C[C@@H]1CN([C@@H](C)CO)C(=O)c2cc(NC(=O)Cn3cnnn3)ccc2O[C@H]1CN(C)Cc1ccc(Cl)c(Cl)c1	·	-13	·	1[16.7 µM]	0	63*
C[C@@H]1CCCCO[C@H](CN(C)C(=O)C2CCCCC2)[C@H](C)CN([C@@H](C)CO)C(=O)c2cc(NC(=O)C3CCCCC3)ccc2O1	·	-6	·	-4[16.7 µM]	0	4
CCN(CCNCC(O)COCc1ccc(Cl)cc1)c1cccc(C)c1 (stereo not drawn)	10	3	-1	40	29*	19
